Active and inactive are the calls of the source. The calls are words filed in the database; no cut-off is given here.
How the values were obtained:
[1] = Effect on fatty acid composition in human myotubes assessed as change in intracellular SFA level at 30 uM after 96 hrs relative to DMSO control; type: functional
How it was run: (§1)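 Differentiated human myotubes (7 days) treated 96 h with 10 or 30 μM compound or DMSO 0.1% (two controls). Cells washed, harvested, lipids extracted and methylated (methanol, sulfuric acid, 90 °C, 1 h); FA methyl esters quantified by GC with C21:0 internal standard, peaks confirmed by standards and GC/MS; values as mol % of intracellular fatty acids.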

[2] = Effect on fatty acid composition in human myotubes assessed as intracellular PUFA n-3 level at 10 uM after 96 hrs (Rvb= 7.47%); type: functional; how it was run: as §1
[3] = Effect on fatty acid composition in human myotubes assessed as intracellular PUFA n-9 level at 30 uM after 96 hrs (Rvb= 1.78%); type: functional; how it was run: as §1
[4] = Effect on fatty acid composition in human myotubes assessed as intracellular PUFA n-9 level at 10 uM after 96 hrs (Rvb= 1.78%); type: functional; how it was run: as §1
[5] = Effect on fatty acid composition in human myotubes assessed as change in intracellular MUFA level at 10 uM after 96 hrs relative to DMSO control; type: functional; how it was run: as §1
[6] = Effect on fatty acid composition in human myotubes assessed as intracellular PUFA n-3 level at 30 uM after 96 hrs (Rvb= […]); type: functional; how it was run: as §1
[7] = Effect on fatty acid composition in human myotubes assessed as intracellular MUFA level at 30 uM after 96 hrs (Rvb= 41.04%); type: functional; how it was run: as §1
[8] = Effect on fatty acid composition in human myotubes assessed as change in intracellular SFA level at 10 uM after 96 hrs relative to DMSO control; type: functional; how it was run: as §1
[9] = Effect on fatty acid composition in human myotubes assessed as intracellular SFA level at 10 uM after 96 hrs (Rvb= 36.16%); type: functional; how it was run: as §1
[10] = Effect on fatty acid composition in human myotubes assessed as intracellular SFA level at 30 uM after 96 hrs (Rvb= 36.16%); type: functional; how it was run: as §1
Homo sapiens [11] = species on record: Homo sapiens; assay: Effect on intracellular [14C]oleic acid uptake in human myotubes at 10 to 30 uM preincubated for 96 hrs followed by substrate addition incubated for 4 hrs by liquid scintillation analysis; type: functional, cell-based
How it was run: (§2)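 Myotubes differentiated 7 days were pretreated 96 h with 10 or 30 μM compound, 10 nM GW501516 or DMSO 0.1%, then given [1-14C]oleic acid (0.5 μCi/mL, 100 μM) in DPBS with HEPES 10 mM and L-carnitine 1 mM, 4 h at 37 °C. Trapped CO2 and cell-associated label counted by scintillation; uptake = CO2 + CA; Bradford protein; % of DMSO basal; n = 8–15.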

[12] = Effect on fatty acid composition in human myotubes assessed as intracellular MUFA level at 10 uM after 96 hrs (Rvb= 41.04%); type: functional; how it was run: as §1
[13] = Effect on fatty acid composition in human myotubes assessed as intracellular PUFA n-6 level at 10 uM after 96 hrs (Rvb= 13.41%); type: functional; how it was run: as §1
[14] = Effect on total fatty acid level in human myotubes assessed as per mg of protein at 10 to 30 uM; type: ADME
[15] = Effect on fatty acid composition in human myotubes assessed as change in intracellular MUFA level at 30 uM after 96 hrs relative to DMSO control; type: functional; how it was run: as §1
[16] = Effect on fatty acid composition in human myotubes assessed as intracellular PUFA n-6 level at 30 uM after 96 hrs (Rvb= 13.41%); type: functional; how it was run: as §1
[17] = Effect on fatty acid composition in human myotubes assessed as intracellular dTTA level at 30 uM after 96 hrs; type: functional; how it was run: as §1
[18] = Effect on fatty acid composition in human myotubes assessed as intracellular TTA level at 10 uM after 96 hrs; type: functional; how it was run: as §1
[19] = Effect on fatty acid composition in human myotubes assessed as intracellular dTTA level at 10 uM after 96 hrs; type: functional; how it was run: as §1
[20] = Effect on fatty acid composition in human myotubes assessed as intracellular TTA level at 30 uM after 96 hrs; type: functional; how it was run: as §1
Homo sapiens [21] = species on record: Homo sapiens; assay: Induction of fatty acid oxidation in human myotubes using [14C]oleic acid as substrate preincubated for 96 hrs followed by substrate addition incubated for 4 hrs by liquid scintillation analysis; type: functional; how it was run: as §2
[22] = Effect on protein level in human myotubes at 10 to 30 uM; type: ADME
[23] = Effect on fatty acid composition in human myotubes assessed as intracellular tTTA level at 30 uM after 96 hrs; type: functional; how it was run: as §1
[24] = molecular target: T1, Peroxisome proliferator-activated receptor (Homo sapiens) (UniProt P37231+Q07869+Q03181); assay: Agonist activity at PPAR in human myotubes assessed as CPT1A mRNA expression at 30 uM after 96 hrs by qPCR analysis relative to control
How it was run: (§3)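 Myotubes from satellite cells of abdominal muscle biopsies of healthy donors, differentiated 7 days, then exposed 96 h to test lipids (30 μM) vs DMSO 0.1%. Total RNA isolated (RIN ≥7), reverse transcribed, real-time PCR with gene-specific primers; expression expressed relative to DMSO control.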

[25] = Effect on fatty acid composition in human myotubes assessed as intracellular tTTA level at 10 uM after 96 hrs; type: functional; how it was run: as §1
[26] = molecular target: T1, Peroxisome proliferator-activated receptor (Homo sapiens); assay: Agonist activity at PPAR in human myotubes assessed as CD36 mRNA expression at 30 uM after 96 hrs by qPCR analysis relative to control; how it was run: as §3
[27] = molecular target: T1, Peroxisome proliferator-activated receptor (Homo sapiens); assay: Agonist activity at PPAR in human myotubes assessed as ANGPTL4 mRNA expression at 30 uM after 96 hrs by qPCR analysis relative to control; how it was run: as §3
[28] = molecular target: T1, Peroxisome proliferator-activated receptor (Homo sapiens); assay: Agonist activity at PPAR in human myotubes assessed as FABP3 mRNA expression at 30 uM after 96 hrs by qPCR analysis relative to control; how it was run: as §3
[29] = Effect on fatty acid composition in human myotubes assessed as intracellular PUFA n-3 level at 10 uM after 96 hrs (Rvb= 5.16%); type: functional; how it was run: as §1
[30] = Effect on fatty acid composition in human myotubes assessed as intracellular PUFA n-6 level at 30 uM after 96 hrs (Rvb= 11.46%); type: functional; how it was run: as §1
[31] = Effect on fatty acid composition in human myotubes assessed as intracellular MUFA level at 30 uM after 96 hrs (Rvb= 49.95%); type: functional; how it was run: as §1
[32] = Effect on fatty acid composition in human myotubes assessed as intracellular MUFA level at 10 uM after 96 hrs (Rvb= 49.95%); type: functional; how it was run: as §1
[33] = Effect on fatty acid composition in human myotubes assessed as intracellular SFA level at 10 uM after 96 hrs (Rvb= 31.41%); type: functional; how it was run: as §1
[34] = Effect on fatty acid composition in human myotubes assessed as intracellular PUFA n-3 level at 30 uM after 96 hrs (Rvb= 5.16%); type: functional; how it was run: as §1
[35] = Effect on fatty acid composition in human myotubes assessed as intracellular PUFA n-9 level at 10 uM after 96 hrs (Rvb= 1.89%); type: functional; how it was run: as §1
[36] = Effect on fatty acid composition in human myotubes assessed as intracellular PUFA n-9 level at 30 uM after 96 hrs (Rvb= 1.89%); type: functional; how it was run: as §1
[37] = Effect on fatty acid composition in human myotubes assessed as intracellular PUFA n-6 level at 10 uM after 96 hrs (Rvb= 11.46%); type: functional; how it was run: as §1
[38] = Effect on fatty acid composition in human myotubes assessed as intracellular SFA level at 30 uM after 96 hrs (Rvb= 31.41%); type: functional; how it was run: as §1

CCCCCCCCCCCCCCSCC(=O)OC[C@@H](O)COP(=O)([O-])OCC[N+](C)(C)C showed an Activity [1] of -34.6%, an Activity [2] of 7.68 mol% and an Activity [3] of 1.97 mol%. The Activity [4] was 2.21 mol%, the Activity [5] was -9.6% and the Activity [6] was 7.56 mol%. It also gave an Activity [7] of 33.15 mol%, an Activity [8] of -16.3% and an Activity [9] of 30.15 mol%. For the same compound, the Activity [10] was 23.57 mol%, the Activity (Homo sapiens [11]) was “inactive” and the Activity [12] was 37.12 mol%. The Activity [13] was 13.96 mol%, the Activity [14] was “Non-toxic” and the Activity [15] was -19.3%. It also gave an Activity [16] of 13.2 mol%, an Activity [17] of 0.91 mol% and an Activity [18] of 7.99 mol%. For the same compound, the Activity [19] was 0.76 mol%, the Activity [20] was 19.51 mol% and the Activity (Homo sapiens [21]) was “Dose-dependent effect”. The Activity [22] was “Non-toxic”.
For CCCCCCC#CCCCCCCSCC(=O)O, the Activity [23] was 11.34 mol%, the Activity [1] was 0.7% and the Activity [2] was 8.41 mol%. For the same compound, the Activity [3] was 0.87 mol%, the Activity [4] was 1.32 mol% and the fold change (FC) [24] was < 10. The Activity [25] was 3.01 mol%, the Activity [5] was -11.6% and the Activity [6] was 7.09 mol%. The Activity [7] was 32.32 mol%, the Activity [8] was 2.2% and the Activity [9] was 38.85 mol%. The Activity [10] was 36.3 mol%, the Activity (Homo sapiens [11]) was “inactive” and the Activity [12] was 36.3 mol%. The Activity [26] was “Active”, the Activity [13] was 13.93 mol% and the fold change (FC) [27] was 35. The Activity [14] was “Non-toxic”, the Activity [15] was -21.3% and the Activity [16] was 11.63 mol%. The Activity [18] was 0.06 mol%, the Activity [20] was 0.32 mol% and the Activity [28] was “Active”. The Activity [22] was “Non-toxic”.
CCCCCC/C=C\CCCCCCSCC(=O)OC[C@H](COP(=O)([O-])OCC[N+](C)(C)C)OC(=O)CSCCCCCC/C=C\CCCCCC showed an Activity [29] of 4.74 mol%, an Activity [30] of 11.45 mol% and an Activity [31] of 43.41 mol%. The Activity [32] was 48.17 mol%, the Activity [1] was 4.5% and the Activity [33] was 32.26 mol%. The Activity [24] was “Active”, the Activity [5] was -3.6% and the Activity [8] was 2.7%. For the same compound, the Activity [34] was 4.63 mol%, the Activity (Homo sapiens [11]) was “inactive” and the Activity [26] was “Active”. The Activity [35] was 1.53 mol%, the Activity [27] was “Active” and the Activity [14] was “Non-toxic”. The Activity [15] was -13.1%, the Activity [17] was 6.08 mol% and the Activity [36] was 1.42 mol%. The Activity [37] was 11.29 mol%, the Activity [18] was 0.01 mol% and the Activity [19] was 1.87 mol%. For the same compound, the Activity [20] was 0.4 mol%, the Activity [28] was “Active” and the Activity [38] was 32.82 mol%. For the same compound, the Activity [22] was “Non-toxic”.
CCCCCCCCCCCCCCSCC(=O)OC[C@@H](O)CO showed an Activity [1] of -38.1%, an Activity [2] of 8.42 mol% and an Activity [3] of 1.68 mol%. The Activity [4] was 1.81 mol%, the Activity [24] was “Active” and the Activity [5] was -6.4%. The Activity [6] was 8.21 mol%, the Activity [7] was 33.11 mol% and the Activity [8] was -18.5%. The Activity [9] was 29.36 mol%, the Activity [10] was 22.3 mol% and the Activity (Homo sapiens [11]) was “inactive”. The Activity [12] was 38.46 mol%, the Activity [26] was “Active” and the Activity [13] was 14.15 mol%. The Activity [27] was “Active”, the Activity [14] was “Non-toxic” and the Activity [15] was -19.4%. The Activity [16] was 13.63 mol%, the Activity [17] was 0.91 mol% and the Activity [18] was 7.17 mol%. For the same compound, the Activity [19] was 0.49 mol%, the Activity [20] was 20.04 mol% and the Activity [28] was “Active”. For the same compound, the Activity (Homo sapiens [21]) was “Dose-dependent effect” and the Activity [22] was “Non-toxic”.
With CCCCCCCCCCCCCCSCC(=O)OC[C@H](COP(=O)([O-])OCC[N+](C)(C)C)OC(=O)CSCCCCCCCCCCCCCC [PHOSPHATIDYLCHOLINE] the Activity [1] was -11.8%, the Activity [2] was 6.98 mol% and the Activity [3] was 1.95 mol%. The Activity [4] was 1.88 mol%, the Activity [24] was “inactive” and the Activity [5] was -8.8%. It also gave an Activity [6] of 7.3 mol%, an Activity [7] of 39.28 mol% and an Activity [8] of -2.5%. For the same compound, the Activity [9] was 35.14 mol%, the Activity [10] was 31.79 mol% and the Activity (Homo sapiens [11]) was “inactive”. The Activity [12] was 37.48 mol%, the Activity [26] was “inactive” and the Activity [13] was 12.71 mol%. For the same compound, the Activity [27] was “inactive”, the Activity [14] was “Non-toxic” and the Activity [15] was -4.4%. It also gave an Activity [16] of 13.31 mol%, an Activity [17] of 0.34 mol% and an Activity [18] of 5.5 mol%. For the same compound, the Activity [19] was 0.17 mol%, the Activity [20] was 5.9 mol% and the Activity [28] was “inactive”. The Activity [22] was “Non-toxic”.

Reference: ChEMBL document CHEMBL3763093, “The molecular structure of thio-ether fatty acids influences PPAR-dependent regulation of lipid metabolism” (Bioorg Med Chem, 2016)
